Tested on: HCMEC/D3 cells
Test: Cellular binding assay by flow cytometry
Format: cell-based, human
Settings: p<0.001, n=3
How it was run: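 HCMEC/D3 cells grown at 37°C in 5% CO2 to 70% confluence, detached, and pre-treated with heparanase I (10 U/ml) and III (2 U/ml) for 1.5 h at 37°C. Cells were then incubated 1 h on ice in 1% BSA/PBS with Atto 425-labelled CXCL8 or FITC-labelled peptide (5 µg/ml). Cells were washed twice (500 x g, 5 min) and signal read by flow cytometry; mean ± SE, n=3.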

## CXCL8: recombinant human CXCL8, labelled with Atto 425 for binding assays
  binding to HCMEC/D3 cells pre-treated with heparanase I&III: significantly reduced

Reference: article PMC5919120 (Journal of immunology (Baltimore, Md. : 1950), 2018)
